{"data": "Experimental data of several laboratories", "sample": "plasma", "route": "intravenous", "note": "Protocols differ between the studies behind these lines."}
{"SMILES": "COc1cc(-c2cc(C(C)=O)n3ccccc23)c(OC)cc1Cn1ccnc1", "system": "male Sprague-Dawley rat", "setting": "5 mg/kg", "clearance": "20.1 mL/min/kg"}
{"SMILES": "[2H]c1cc(C)c(NC(=O)c2cnc(Nc3cc(N4CCC(O)CC4)nc(C)n3)s2)c(Cl)c1", "system": "male Sprague-Dawley rat", "setting": "1 mg/kg", "clearance": "33.3 mL/min/kg"}
{"SMILES": "COc1ccc(-c2coc3cc(O)cc(O)c3c2=O)cc1", "system": "rat", "setting": "2 mg/kg", "clearance": "48.9 mL/min/kg"}
{"SMILES": "C[C@H]1CN(c2ccc(C3CCC(=O)NC3=O)cc2F)CCN1CC12CCC(NS(=O)(=O)c3ccc(Nc4ncc(C(F)(F)F)c(N5CCC[C@](C)(O)C5)n4)c(F)c3)(CC1)CO2 (stereo partly drawn)", "system": "rat", "setting": "2 mg/kg", "clearance": "18 mL/min/kg"}
{"SMILES": "C=CCn1c(=O)c2cnc(Nc3ccc(N4CCN(C)CC4)cc3)nc2n1-c1ccc2c(n1)[C@@](O)(CC)CC2", "system": "rat", "setting": "3 mg/kg", "clearance": "33 mL/min/kg"}
{"SMILES": "Cc1nc(Nc2ncc(C(=O)Nc3c(C)cccc3Cl)s2)cc(N2CC[C@H](N)C2)n1", "system": "male Sprague-Dawley rat", "setting": "1 mg/kg", "clearance": "51.7 mL/min/kg"}
{"SMILES": "CNS(=O)(=O)c1ccc(Nc2ncc3cc(Cl)c(=O)n(C4CCCC4)c3n2)c(C)c1", "system": "rat", "setting": "2 mg/kg", "clearance": "50 mL/min/kg"}
{"SMILES": "O=c1c(NCCc2cccc(Cl)c2)c(Nc2ccc(Cl)cc2)c1=O", "system": "male Sprague-Dawley rat", "setting": "1 mg/kg", "clearance": "29.3 mL/min/kg"}
{"SMILES": "Cc1nc(Nc2ncc(C(=O)Nc3c(C)cccc3Cl)s2)cc(N2CCN(CCO)CC2)n1", "system": "male Sprague-Dawley rat", "setting": "1 mg/kg", "clearance": "21.7 mL/min/kg"}
{"SMILES": "O=C1CCC(N2Cc3cc(C4CCN(Cc5ccccc5)CC4)ccc3C2=O)C(=O)N1 (stereo not drawn)", "system": "male Sprague-Dawley rat", "setting": "1 mg/kg", "clearance": "51.4 mL/min/kg"}
{"SMILES": "Cc1cc(S(=O)(=O)NC2CC(N3CCN(CC4CCN(c5cccc6c5n(C)c(=O)n6C5CCC(=O)NC5=O)CC4)C4(CC4)C3)C2)ccc1Nc1ncc(C(F)(F)F)c(N2CCC[C@](C)(O)C2)n1 (stereo partly drawn)", "system": "rat", "setting": "2 mg/kg", "clearance": "35 mL/min/kg"}
{"SMILES": "COc1ccc(N(Cc2csc(-c3ccccc3)n2)C(=O)CCCCCC(=O)NO)cc1", "system": "female Sprague-Dawley rat", "setting": "5 mg/kg", "clearance": "6810 mL/min/kg"}
